In ChEMBL document CHEMBL1255475, “Mutant prevention concentrations of four carbapenems against gram-negative rods” (2010):
Converted amounts (≈) assume the structure as drawn.

Columns and labels:
Klebsiella pneumoniae [1] = assay: Antibacterial activity against beta-lactamase-positive ESBL-negative Klebsiella pneumoniae E509 incubated up to 7 days by agar dilution method; format: functional; settings: E509, 168 h
Klebsiella pneumoniae [2] = assay: Antibacterial activity against beta-lactamase-positive ESBL-positive Klebsiella pneumoniae E475 incubated up to 7 days by agar dilution method; format: functional; settings: E475, 168 h
Klebsiella pneumoniae [3] = assay: Antibacterial activity against beta-lactamase-positive ESBL-negative Klebsiella pneumoniae E507 incubated up to 7 days by agar dilution method; format: functional; settings: E507, 168 h
How it was run: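 MPC determination: overnight cultures on blood trypticase soy agar at 35°C in air were resuspended in 0.9% saline, and CFU were counted on drug-free Mueller-Hinton agar. […] Growth was retested by agar dilution to confirm mutants. MPC was the lowest concentration preventing resistant-mutant growth.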

Escherichia coli [4] = assay: Ratio of mutant prevention concentration to minimum Inhibitory concentration for beta-lactamase-negative Escherichia coli E347; format: functional
Escherichia coli [5] = assay: Ratio of mutant prevention concentration to minimum Inhibitory concentration for beta-lactamase-negative Escherichia coli E348; format: functional
Escherichia coli [6] = assay: Ratio of mutant prevention concentration to minimum Inhibitory concentration for beta-lactamase-negative Escherichia coli E424; format: functional
Escherichia coli [7] = assay: Ratio of mutant prevention concentration to minimum Inhibitory concentration for beta-lactamase-negative Escherichia coli E425; format: functional
Escherichia coli [8] = assay: Ratio of mutant prevention concentration to minimum Inhibitory concentration for beta-lactamase-positive ESBL-positive Escherichia coli E446; format: functional
Escherichia coli [9] = assay: Ratio of mutant prevention concentration to minimum Inhibitory concentration for beta-lactamase-positive ESBL-positive Escherichia coli E450; format: functional
Escherichia coli [10] = assay: Ratio of mutant prevention concentration to minimum Inhibitory concentration for beta-lactamase-positive ESBL-positive Escherichia coli E456; format: functional
Escherichia coli [11] = assay: Ratio of mutant prevention concentration to minimum Inhibitory concentration for beta-lactamase-positive ESBL-positive Escherichia coli E460; format: functional
Escherichia coli [12] = assay: Ratio of mutant prevention concentration to minimum Inhibitory concentration for beta-lactamase-positive ESBL-negative Escherichia coli E484; format: functional
Klebsiella pneumoniae [13] = assay: Ratio of mutant prevention concentration to minimum Inhibitory concentration for beta-lactamase-negative Klebsiella pneumoniae E357; format: functional
Klebsiella pneumoniae [14] = assay: Ratio of mutant prevention concentration to minimum Inhibitory concentration for beta-lactamase-negative Klebsiella pneumoniae E419; format: functional
Klebsiella pneumoniae [15] = assay: Ratio of mutant prevention concentration to minimum Inhibitory concentration for beta-lactamase-negative Klebsiella pneumoniae E361; format: functional
Klebsiella pneumoniae [16] = assay: Ratio of mutant prevention concentration to minimum Inhibitory concentration for beta-lactamase-positive ESBL-positive Klebsiella pneumoniae E476; format: functional
Klebsiella pneumoniae [17] = assay: Ratio of mutant prevention concentration to minimum Inhibitory concentration for beta-lactamase-positive ESBL-negative Klebsiella pneumoniae E480; format: functional
Klebsiella pneumoniae [18] = assay: Ratio of mutant prevention concentration to minimum Inhibitory concentration for beta-lactamase-positive ESBL-negative Klebsiella pneumoniae E474; format: functional
Klebsiella pneumoniae [19] = assay: Ratio of mutant prevention concentration to minimum Inhibitory concentration for beta-lactamase-positive ESBL-positive Klebsiella pneumoniae E475; format: functional
Klebsiella pneumoniae [20] = assay: Ratio of mutant prevention concentration to minimum Inhibitory concentration for beta-lactamase-positive ESBL-negative Klebsiella pneumoniae E473; format: functional
Klebsiella pneumoniae [21] = assay: Ratio of mutant prevention concentration to minimum Inhibitory concentration for beta-lactamase-positive ESBL-positive Klebsiella pneumoniae E478; format: functional
Klebsiella pneumoniae [22] = assay: Ratio of mutant prevention concentration to minimum Inhibitory concentration for beta-lactamase-positive ESBL-negative Klebsiella pneumoniae E481; format: functional
Klebsiella pneumoniae [23] = assay: Ratio of mutant prevention concentration to minimum Inhibitory concentration for beta-lactamase-negative Klebsiella pneumoniae E420; format: functional
Escherichia coli [24] = assay: Antibacterial activity against beta-lactamase-positive ESBL-positive Escherichia coli E465 assessed as mutant prevention concentration after overnight incubation; format: functional
How it was run: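 Overnight growth on blood trypticase soy agar (35°C, air) was resuspended in 0.9% saline and counted on drug-free Mueller-Hinton agar. […] Colonies were retested by agar dilution to confirm mutants. MPC was the lowest concentration preventing resistant-mutant growth.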

Pseudomonas aeruginosa [25] = assay: Antibacterial activity against Pseudomonas aeruginosa P320 incubated up to 7 days by agar dilution method; format: functional; settings: P320, 168 h
Pseudomonas aeruginosa [26] = assay: Antibacterial activity against Pseudomonas aeruginosa P322 incubated up to 7 days by agar dilution method; format: functional; settings: P322, 168 h
Pseudomonas aeruginosa [27] = assay: Antibacterial activity against Pseudomonas aeruginosa P327 incubated up to 7 days by agar dilution method; format: functional; settings: P327, 168 h
Pseudomonas aeruginosa [28] = assay: Antibacterial activity against Pseudomonas aeruginosa P323 incubated up to 7 days by agar dilution method; format: functional; settings: P323, 168 h
Pseudomonas aeruginosa [29] = assay: Antibacterial activity against Pseudomonas aeruginosa P352 incubated up to 7 days by agar dilution method; format: functional; settings: P352, 168 h
Pseudomonas aeruginosa [30] = assay: Antibacterial activity against Pseudomonas aeruginosa P365 incubated up to 7 days by agar dilution method; format: functional; settings: P365, 168 h
Pseudomonas aeruginosa [31] = assay: Antibacterial activity against Pseudomonas aeruginosa P341 assessed as mutant prevention concentration after overnight incubation; format: functional
Pseudomonas aeruginosa [32] = assay: Antibacterial activity against Pseudomonas aeruginosa P370 incubated up to 7 days by agar dilution method; format: functional; settings: P370, 168 h
Pseudomonas aeruginosa [33] = assay: Antibacterial activity against Pseudomonas aeruginosa P341 incubated up to 7 days by agar dilution method; format: functional; settings: P341, 168 h
Pseudomonas aeruginosa [34] = assay: Antibacterial activity against Pseudomonas aeruginosa P376 incubated up to 7 days by agar dilution method; format: functional; settings: P376, 168 h
Acinetobacter baumannii [35] = assay: Antibacterial activity against Acinetobacter baumannii A848 incubated up to 7 days by agar dilution method; format: functional; settings: A848, 168 h
Acinetobacter baumannii [36] = assay: Antibacterial activity against Acinetobacter baumannii A850 incubated up to 7 days by agar dilution method; format: functional; settings: A850, 168 h
Acinetobacter baumannii [37] = assay: Antibacterial activity against Acinetobacter baumannii A890 incubated up to 7 days by agar dilution method; format: functional; settings: A890, 168 h
Acinetobacter baumannii [38] = assay: Antibacterial activity against Acinetobacter baumannii A891 incubated up to 7 days by agar dilution method; format: functional; settings: A891, 168 h
Acinetobacter baumannii [39] = assay: Antibacterial activity against Acinetobacter baumannii A894 incubated up to 7 days by agar dilution method; format: functional; settings: A894, 168 h
Acinetobacter baumannii [40] = assay: Antibacterial activity against Acinetobacter baumannii A901 incubated up to 7 days by agar dilution method; format: functional; settings: A901, 168 h
Acinetobacter baumannii [41] = assay: Antibacterial activity against Acinetobacter baumannii A910 incubated for 24 h by agar dilution method; settings: A910, 24 h
Acinetobacter baumannii [42] = assay: Antibacterial activity against Acinetobacter baumannii A884 incubated for 24 h by agar dilution method; settings: A884, 24 h
Acinetobacter baumannii [43] = assay: Antibacterial activity against Acinetobacter baumannii A896 incubated for 24 h by agar dilution method; settings: A896, 24 h
Acinetobacter baumannii [44] = assay: Antibacterial activity against Acinetobacter baumannii A908 incubated for 24 h by agar dilution method; settings: A908, 24 h
Acinetobacter baumannii [45] = assay: Antibacterial activity against Acinetobacter baumannii A898 incubated for 24 hrs by agar dilution method; settings: A898, 24 h

## C[C@@H](O)[C@H]1C(=O)N2C(C(=O)O)=C(S[C@@H]3CN[C@H](C(=O)Nc4cccc(C(=O)O)c4)C3)[C@H](C)[C@H]12
Klebsiella pneumoniae [1]
  MIC: 16 µg/mL (≈ 33.6 µM)
Klebsiella pneumoniae [2]
  MIC: 8 µg/mL (≈ 16.8 µM)
Klebsiella pneumoniae [3]
  MIC: 8 µg/mL (≈ 16.8 µM)
Escherichia coli [4]
  Ratio: 4
Escherichia coli [5]
  Ratio: 4
Escherichia coli [6]
  Ratio: 4
Escherichia coli [7]
  Ratio: 4
Escherichia coli [8]
  Ratio: 4
Escherichia coli [9]
  Ratio: >16
Escherichia coli [10]
  Ratio: 16
Escherichia coli [11]
  Ratio: 4
Escherichia coli [12]
  Ratio: 16
Klebsiella pneumoniae [13]
  Ratio: 4
Klebsiella pneumoniae [14]
  Ratio: 2
Klebsiella pneumoniae [15]
  Ratio: 4
Klebsiella pneumoniae [16]
  Ratio: 4
Klebsiella pneumoniae [17]
  Ratio: 4
Klebsiella pneumoniae [18]
  Ratio: 8
Klebsiella pneumoniae [19]
  Ratio: 2
Klebsiella pneumoniae [20]
  Ratio: 4
Klebsiella pneumoniae [21]
  Ratio: 2
Klebsiella pneumoniae [22]
  Ratio: 2
Klebsiella pneumoniae [23]
  Ratio: 4
Escherichia coli [24]
  MPC: 8 µg/mL

## C[C@@H](O)[C@H]1C(=O)N2C(C(=O)O)=C(S[C@@H]3CN[C@H](CNS(N)(=O)=O)C3)[C@H](C)[C@H]12 [DORIPENEM]
Klebsiella pneumoniae [1]
  MIC: 4 µg/mL (≈ 9.51 µM)
Klebsiella pneumoniae [2]
  MIC: 2 µg/mL (≈ 4.76 µM)
Klebsiella pneumoniae [3]
  MIC: 2 µg/mL (≈ 4.76 µM)
Pseudomonas aeruginosa [25]
  MIC: 0.25 µg/mL (≈ 0.595 µM)
Pseudomonas aeruginosa [26]
  MIC: 0.5 µg/mL (≈ 1.19 µM)
Pseudomonas aeruginosa [27]
  MIC: 0.25 µg/mL (≈ 0.595 µM)
Pseudomonas aeruginosa [28]
  MIC: 0.5 µg/mL (≈ 1.19 µM)
Pseudomonas aeruginosa [29]
  MIC: 1 µg/mL (≈ 2.38 µM)
Pseudomonas aeruginosa [30]
  MIC: 0.5 µg/mL (≈ 1.19 µM)
Escherichia coli [4]
  Ratio: 2
Escherichia coli [5]
  Ratio: 2
Pseudomonas aeruginosa [31]
  MPC: 8 µg/mL
Escherichia coli [6]
  Ratio: 2
Escherichia coli [7]
  Ratio: 2
Escherichia coli [8]
  Ratio: 2
Escherichia coli [9]
  Ratio: 4
Escherichia coli [10]
  Ratio: 8
Escherichia coli [11]
  Ratio: 4
Escherichia coli [12]
  Ratio: 4
Klebsiella pneumoniae [13]
  Ratio: 2
Klebsiella pneumoniae [14]
  Ratio: 2
Klebsiella pneumoniae [15]
  Ratio: 2
Klebsiella pneumoniae [16]
  Ratio: 4
Klebsiella pneumoniae [17]
  Ratio: 4
Klebsiella pneumoniae [18]
  Ratio: 16
Klebsiella pneumoniae [19]
  Ratio: 8
Klebsiella pneumoniae [20]
  Ratio: 4
Klebsiella pneumoniae [21]
  Ratio: >16
Klebsiella pneumoniae [22]
  Ratio: 4
Klebsiella pneumoniae [23]
  Ratio: 1
Pseudomonas aeruginosa [32]
  MIC: 0.25 µg/mL (≈ 0.595 µM)
Pseudomonas aeruginosa [33]
  MIC: 0.5 µg/mL (≈ 1.19 µM)
Pseudomonas aeruginosa [34]
  MIC: 0.5 µg/mL (≈ 1.19 µM)
Acinetobacter baumannii [35]
  MIC: 8 µg/mL (≈ 19 µM)
Acinetobacter baumannii [36]
  MIC: 4 µg/mL (≈ 9.51 µM)
Acinetobacter baumannii [37]
  MIC: 0.25 µg/mL (≈ 0.595 µM)
Acinetobacter baumannii [38]
  MIC: 0.5 µg/mL (≈ 1.19 µM)
Acinetobacter baumannii [39]
  MIC: 0.5 µg/mL (≈ 1.19 µM)
Acinetobacter baumannii [40]
  MIC: 4 µg/mL (≈ 9.51 µM)
Escherichia coli [24]
  MPC: 0.5 µg/mL
Acinetobacter baumannii [41]
  MIC: 2 µg/mL (≈ 4.76 µM)
Acinetobacter baumannii [42]
  MIC: 2 µg/mL (≈ 4.76 µM)
Acinetobacter baumannii [43]
  MIC: 0.5 µg/mL (≈ 1.19 µM)
Acinetobacter baumannii [44]
  MIC: 0.5 µg/mL (≈ 1.19 µM)
Acinetobacter baumannii [45]
  MIC: 2 µg/mL (≈ 4.76 µM)

## C[C@@H](O)[C@H]1C(=O)N2C(C(=O)O)=C(SCCNC=N)C[C@H]12 [IMIPENEM ANHYDROUS]
Pseudomonas aeruginosa [31]
  MPC: 32 µg/mL
Escherichia coli [24]
  MPC: 0.5 µg/mL

## C[C@@H](O)[C@H]1C(=O)N2C(C(=O)O)=C(S[C@@H]3CN[C@H](C(=O)N(C)C)C3)[C@H](C)[C@H]12 [MEROPENEM]
Klebsiella pneumoniae [2]
  MIC: 4 µg/mL (≈ 10.4 µM)
Klebsiella pneumoniae [3]
  MIC: 4 µg/mL (≈ 10.4 µM)
Pseudomonas aeruginosa [25]
  MIC: 0.5 µg/mL (≈ 1.3 µM)
Pseudomonas aeruginosa [26]
  MIC: 2 µg/mL (≈ 5.22 µM)
Pseudomonas aeruginosa [27]
  MIC: 0.25 µg/mL (≈ 0.652 µM)
Pseudomonas aeruginosa [28]
  MIC: 0.5 µg/mL (≈ 1.3 µM)
Pseudomonas aeruginosa [29]
  MIC: 2 µg/mL (≈ 5.22 µM)
Pseudomonas aeruginosa [30]
  MIC: 1 µg/mL (≈ 2.61 µM)
Pseudomonas aeruginosa [31]
  MPC: 8 µg/mL
Pseudomonas aeruginosa [32]
  MIC: 0.25 µg/mL (≈ 0.652 µM)
Pseudomonas aeruginosa [33]
  MIC: 0.5 µg/mL (≈ 1.3 µM)
Pseudomonas aeruginosa [34]
  MIC: 1 µg/mL (≈ 2.61 µM)
Acinetobacter baumannii [35]
  MIC: 8 µg/mL (≈ 20.9 µM)
Acinetobacter baumannii [36]
  MIC: 4 µg/mL (≈ 10.4 µM)
Acinetobacter baumannii [37]
  MIC: 0.5 µg/mL (≈ 1.3 µM)
Acinetobacter baumannii [38]
  MIC: 1 µg/mL (≈ 2.61 µM)
Acinetobacter baumannii [39]
  MIC: 1 µg/mL (≈ 2.61 µM)
Acinetobacter baumannii [40]
  MIC: 2 µg/mL (≈ 5.22 µM)
Escherichia coli [24]
  MPC: >1 µg/mL
Acinetobacter baumannii [41]
  MIC: 1 µg/mL (≈ 2.61 µM)
Acinetobacter baumannii [42]
  MIC: 4 µg/mL (≈ 10.4 µM)
Acinetobacter baumannii [43]
  MIC: 1 µg/mL (≈ 2.61 µM)
Acinetobacter baumannii [44]
  MIC: 1 µg/mL (≈ 2.61 µM)
Acinetobacter baumannii [45]
  MIC: 2 µg/mL (≈ 5.22 µM)
